Results taken from PMC6506245 (Science Advances, 2019).
Where two headings read alike, the source gives them in different places. Each block holds one molecule with its values, some of them ahead of it. Bridge positions count the residues as written; N and C are the ends. Square brackets hold non-standard residues; d marks the D form. Peptide text beside a SMILES is read from it. * marks the point of attachment. Biotin = O=C1N[C@H]2[C@H](CS[C@H]2CCCCC(=O)*)N1; 2Nal = N[C@@H](Cc1ccc2ccccc2c1)C(=O)O; S5 = C=CCCC[C@](C)(N)C(=O)O

What was measured:
[1] = target: T1, β-cat (Homo sapiens, UniProt P35222); assay: ALPHA binding assay
T1 sequence (P35222 1-781): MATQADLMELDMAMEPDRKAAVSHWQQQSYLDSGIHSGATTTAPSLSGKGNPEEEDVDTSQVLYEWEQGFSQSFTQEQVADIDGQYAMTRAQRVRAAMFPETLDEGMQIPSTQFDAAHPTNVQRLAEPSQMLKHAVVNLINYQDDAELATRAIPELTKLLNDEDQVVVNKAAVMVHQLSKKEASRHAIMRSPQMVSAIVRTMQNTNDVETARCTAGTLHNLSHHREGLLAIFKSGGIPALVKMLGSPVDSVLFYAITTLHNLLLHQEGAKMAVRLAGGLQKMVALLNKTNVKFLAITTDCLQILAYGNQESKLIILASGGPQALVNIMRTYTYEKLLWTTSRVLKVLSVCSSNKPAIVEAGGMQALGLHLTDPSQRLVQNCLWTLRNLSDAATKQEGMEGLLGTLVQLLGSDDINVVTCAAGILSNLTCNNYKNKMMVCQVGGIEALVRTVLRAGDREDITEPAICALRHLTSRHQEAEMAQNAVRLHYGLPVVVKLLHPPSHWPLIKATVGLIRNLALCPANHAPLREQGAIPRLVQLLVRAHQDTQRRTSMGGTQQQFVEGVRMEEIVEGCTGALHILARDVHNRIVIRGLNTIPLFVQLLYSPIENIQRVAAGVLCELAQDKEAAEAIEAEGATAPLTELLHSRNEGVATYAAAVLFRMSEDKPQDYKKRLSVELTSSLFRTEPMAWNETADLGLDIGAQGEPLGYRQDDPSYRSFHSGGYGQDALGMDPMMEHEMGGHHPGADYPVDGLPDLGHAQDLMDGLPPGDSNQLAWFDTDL

[2] = target: T1, β-cat; assay: HTRF binding assay
[3] = PK profiling in mice; type: in vivo, BALB/c mice
[4] = system: Colo320DM cells; assay: Colo320DM cell viability assay; type: cell-based, human; settings: read-out: IC50, growth of Colo320DM, 72 h
[5] = Dose-escalating toxicity study; type: in vivo, BALB/c mice
In short: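 BALB/c mice received vehicle control or test compound at 10, 15 or 20 mg/kg by i.p. injection, once daily for 14 days. Serum chemistry and hematology were done after the 2-week treatment and compared with vehicle-treated animals.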

[6] = Plasma stability assay; type: in vitro ADME, BALB/c nude mice; settings: BALB/c nude, mouse
[7] = target: histidine-tagged β-catenin (β-cat) protein (UniProt P35222); assay: AlphaScreen or HTRF

Molecule: CC[C@H](C)[C@H](NC(=O)[C@H](CC(=O)O)NC(=O)[C@H](CCCNC(=N)N)NC(=O)[C@H](CC(C)C)NC(=O)[C@@H](NC(=O)[C@H](CCC(N)=O)NC(=O)[C@H](CC(C)C)NC(=O)[C@H](CO)NC(=O)[C@H](CCCNC(=N)N)NC(=O)[C@H](CCC(=O)O)NC(=O)[C@H](CCCNC(=N)N)NC(=O)[C@H](Cc1c[nH]cn1)NC(=O)[C@H](CCC(=O)O)NC(=O)[C@H](CC(C)C)NC(=O)[C@H](CCC(N)=O)NC(=O)[C@H](CCC(=O)O)NC(=O)[C@H](CCC(N)=O)NC(=O)[C@H](CO)NC(=O)[C@H](CC(C)C)NC(=O)CCCC[C@@H]1SC[C@@H]2NC(=O)N[C@@H]21)[C@@H](C)O)C(=O)N[C@@H](CCC(N)=O)C(=O)N[C@@H](CCCNC(=N)N)C(=O)N[C@@H](CCSC)C(=O)N[C@@H](CC(C)C)C(=O)N[C@@H](Cc1ccccc1)C(=O)O [BCL9-HD2A] (Biotin-LSQEQLEHRERSLQTLRDIQRMLF-OH)
Kd [1]: 0.0143 µM | Kd [2]: 0.0383 µM

Kd [1]: 0.142 µM | Kd [2]: 0.192 µM
Molecule: CCCC[C@H](NC(=O)[C@H](CCCNC(=N)N)NC(=O)[C@H](CCC(N)=O)NC(=O)[C@@H](NC(=O)[C@]1(C)CCCC=CCCC[C@](C)(NC(=O)[C@H](CC(C)C)NC(=O)[C@H](CO)NC(=O)[C@H](CCCNC(=N)N)NC(=O)[C@H](CCC(=O)O)NC(=O)[C@H](CCCNC(=N)N)NC(=O)[C@H](Cc2c[nH]cn2)NC(=O)[C@H](CCC(=O)O)NC(=O)[C@H](CC(C)C)NC(=O)[C@H](CCC(N)=O)NC(=O)[C@H](CCC(=O)O)NC(=O)[C@H](CCC(N)=O)NC(=O)[C@H](CO)NC(=O)[C@H](CC(C)C)NC(C)=O)C(=O)N[C@@H]([C@@H](C)O)C(=O)N[C@@H](CC(C)C)C(=O)N[C@@H](CCCNC(=N)N)C(=O)N1)[C@@H](C)CC)C(=O)N[C@@H](CC(C)C)C(=O)N[C@@H](Cc1ccccc1)C(N)=O [SAH-BCL9B]

Molecule: CC[C@H](C)[C@@H]1NC(=O)[C@@](C)(NC(=O)[C@H](CCCNC(=N)N)NC(=O)[C@H](CC(C)C)NC(=O)[C@@H](NC(=O)[C@H](CCC(N)=O)NC(=O)[C@H](CC(C)C)NC(C)=O)[C@@H](C)O)CCCC=CCCC[C@@](C)(C(=O)N[C@@H](CC(C)C)C(=O)N[C@@H](Cc2ccc3ccccc3c2)C(N)=O)NC(=O)[C@H](CCCNC(=N)N)NC(=O)[C@H](CCC(N)=O)NC1=O [hsBCL9CT-24] (Ac-LQTLR[S5]IQR[S5]L[2Nal]-NH2; staple 6-10)
Kd [1]: 0.00473 µM | bioavailability ([3]; BALB/c, mouse, plasma, sc, 10 mg/kg): 56% | Terminal t1/2 ([3]; i.m. 5 mg/kg, BALB/c mice n = 2, table S2A): 10.6 h | IC50 ([4]; CellTiter-Glo): 1.45 µM | survival in toxicity study ([5]; 10, 15, or 20 mg/kg i.p., QD over 14 days): All animals survived the duration of study | serum chemistry and hematology versus vehicle control ([5]; after a 2-week treatment period, 20 mg/kg QD (fig. S4I)): no difference | toxicity in brain, lung, kidney, liver, heart, and spleen tissues by histology ([5]; i.p. QD over 14 days (fig. S4C: 10 mg/kg)): minimal toxicity | half-life at 2 µM [6]: 5.13 h

remaining at 1 h, 2 µM [6]: 0.02%
Molecule: CCN(CC)CCOC(=O)c1ccc(N)cc1 [Procaine, reference compound]

IC50 ([4]; CellTiter-Glo): 15 µM
Molecule: O=C1[C@H](Cc2ccc(O)cc2)N2C(=O)CCN(C(=O)NCc3ccccc3)[C@H]2CN1Cc1cccc2ccccc12 [ICG-001]

Kd [7]: 0.00421 µM
Molecule: hsBCL9CT-24 (hydrocarbon-stapled BCL9-HD2 peptide)

IC50 ([4]; Homo sapiens, COLO 320DM): 18.5 µM
Molecule: Cc1cc(-c2ncc(CC(=O)Nc3ccc(-c4cnccn4)cn3)cc2C)ccn1 [LGK-974]
